In the library only some 3.7% were active in any assay of this set; here they are far more common.
KCNQ1 act – potentiates or activates the human KCNQ1 potassium channel | P51787 | CHO-K1 KCNQ1, thallium flux FluxOR fluorescence; active compounds read high | B-score at 10 µM | 310,000 compounds, 0.35% hits | AID 2648;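 active = fluorescence ratio B-score, a plate-corrected score, at least three library SD, with initial intensity B-score within 5 SD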
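Test system: CHO-K1 cells stably expressing KCNQ1 / Medium: assay buffer / Also added: depolarizing K+/Tl+ stimulus, K2SO4 and Tl2SO4 each 12.5 mM in 5x stock / Incubation: 90 min dye loading and 20 min compound exposure, both at room temperature / Signal: thallium influx via FluxOR fluorescence, kinetic imaging / Evaluation: B score of baseline-normalized fluorescence ratio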
KCNK3 block – human KCNK3 channel inhibition, primary screen | CHO-KCNK3 thallium flux, FluxOR fluorescence; active compounds read low | B-score at 10 µM | 340,000 compounds, 0.84% hits;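 active = B-score under library mean minus 4 SD, starting fluorescence ratio at most library mean plus 5 SD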;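 note: more negative B-score means stronger inhibition of thallium flux through KCNK3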
KCNK9 inh – inhibitors of human KCNK9 two-pore domain potassium channel; HEK293 KCNK9, FluxOR thallium flux fluorescence; active compounds read low; B-score at 10 µM; 310,000 compounds, 1.2% hits; AID 488922;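 active = ratio B-score over 3 SD below the library mean, with starting fluorescence within 5 SD of its mean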;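 note: negative B-score means less thallium flux so channel inhibition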
KCNQ1 block – blocks the human KCNQ1 potassium channel; P51787; CHO-K1 KCNQ1, FluxOR thallium flux fluorescence; active compounds read high; B-score at 10 µM; 310,000 compounds, 1.3% hits; AID 2642;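 active = compounds whose thallium flux B-score, printed positive for inhibition, exceeds three library SD while starting fluorescence stays within three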;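 note: channel opened by potassium depolarization with thallium stimulus after 20 min compound exposure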
Kir21 block – inhibitors of mouse Kir2.1 inward-rectifier potassium channel; HEK293-Kir2.1, FluxOR thallium flux fluorescence; active compounds read low; B-score at 10 µM; 310,000 compounds, 0.85% hits; AID 1672;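 active = fluorescence ratio B-score at or below minus 3 SD of library scores, with starting-brightness B-score within 2 SD, cut at about -4.2 in these data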;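 note: channel flux triggered by added potassium and thallium sulfate stimulus; B-score of peak minus minimum fluorescence over baseline after thallium stimulus; more negative B-score means stronger Kir2.1 block with less thallium influx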
hERG rescue – hERG (human) protection from proarrhythmic block. Q12809. CHO-hERG, FluxOR thallium flux, dofetilide IC70 present. activation (rescue from dofetilide block), less the hit threshold, % at 10 µM. 310,000 compounds, 0.51% hits;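 active = activation above the mean of controls blocked by dofetilide plus 5 SD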;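 note: thallium influx through hERG after potassium depolarization seen as dye fluorescence rise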
Target sequence (Q12809 whole entry, looked up): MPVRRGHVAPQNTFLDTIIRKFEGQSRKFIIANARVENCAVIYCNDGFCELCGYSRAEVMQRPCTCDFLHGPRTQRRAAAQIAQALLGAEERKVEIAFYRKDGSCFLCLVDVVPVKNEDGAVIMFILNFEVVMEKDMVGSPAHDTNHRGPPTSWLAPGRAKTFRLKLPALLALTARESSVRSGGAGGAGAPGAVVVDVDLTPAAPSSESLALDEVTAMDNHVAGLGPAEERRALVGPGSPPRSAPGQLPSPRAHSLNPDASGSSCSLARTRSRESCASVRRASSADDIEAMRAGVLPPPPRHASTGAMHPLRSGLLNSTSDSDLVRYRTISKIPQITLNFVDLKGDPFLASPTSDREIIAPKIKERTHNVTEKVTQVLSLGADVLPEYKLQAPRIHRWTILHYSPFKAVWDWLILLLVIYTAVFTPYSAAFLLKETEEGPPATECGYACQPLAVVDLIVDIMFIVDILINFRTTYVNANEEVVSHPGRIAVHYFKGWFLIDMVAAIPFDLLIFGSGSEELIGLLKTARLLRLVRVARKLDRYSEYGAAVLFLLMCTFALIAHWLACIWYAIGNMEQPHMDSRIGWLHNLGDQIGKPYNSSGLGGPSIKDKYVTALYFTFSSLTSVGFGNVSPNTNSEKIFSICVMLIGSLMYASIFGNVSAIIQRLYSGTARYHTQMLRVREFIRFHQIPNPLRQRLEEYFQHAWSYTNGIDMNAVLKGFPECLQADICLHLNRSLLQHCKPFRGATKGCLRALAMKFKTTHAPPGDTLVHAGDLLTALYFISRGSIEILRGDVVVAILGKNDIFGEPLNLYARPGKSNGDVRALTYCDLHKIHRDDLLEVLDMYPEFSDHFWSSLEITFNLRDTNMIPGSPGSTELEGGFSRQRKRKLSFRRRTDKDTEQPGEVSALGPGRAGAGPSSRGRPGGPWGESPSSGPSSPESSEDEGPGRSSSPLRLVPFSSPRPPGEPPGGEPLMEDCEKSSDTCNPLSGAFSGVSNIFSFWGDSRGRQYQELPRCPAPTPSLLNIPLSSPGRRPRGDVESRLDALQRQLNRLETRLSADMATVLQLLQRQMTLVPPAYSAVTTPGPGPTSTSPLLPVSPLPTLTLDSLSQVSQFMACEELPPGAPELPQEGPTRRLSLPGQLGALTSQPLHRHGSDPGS
KCNK3 inh conf – confirmation of human KCNK3 two-pore domain potassium channel inhibitors; 2,400 compounds, 99% hits; CHO-KCNK3 thallium flux, FluxOR fluorescence; 0% buffer, 100% carvedilol maximal block; shares compounds with KCNK3 block; ratio percent of control, % at 10 µM;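 active = ratio percent of control, averaged over triplicates, above buffer control mean plus 5 SD, cut at about 64% in these data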;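 note: ratio is the fluorescence rise from min to max over baseline after thallium stimulus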
KCNK3 uninduced – activity in cells without induced KCNK3 expression | 2,400 compounds, 40% hits | non-induced KCNK3 parental cells, FluxOR thallium flux; active compounds read low | AID 651747 | shares compounds with KCNK3 block | thallium flux ratio (lower = more inhibition) at 10 µM;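 active = thallium flux ratio, averaged over three wells, more than 5 SD below the buffer control mean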;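 note: host cells are CHO cells without KCNK3 induction; ratio is peak minus trough fluorescence over baseline then normalized to buffer controls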
An asterisk follows results filed as active; i = inactive; . = not tested or not shown.

SMILES | KCNQ1 act | KCNK3 block | KCNK9 inh | KCNQ1 block | Kir21 block | hERG rescue | KCNK3 inh conf | KCNK3 uninduced
Cc1ccc2c(c1)N(CCC(=O)NCCCN1CCCC1)C(=O)C(C)O2 (stereo unspecified) | i | i | i | i | 0.02 | -9.8 | . | .
COc1cccc(OCCCOc2ccc([N+](=O)[O-])cc2Cl)c1 | i | i | i | i | -1.12 | -6.0 | . | .
CC(C)(C)c1ccc(/C=C/C(=O)N2CCCCC2)cc1 | i | -8.85* | i | i | -0.2 | 2.0 | 107.7* | i
Oc1ccccc1Nc1nc(NCc2ccccc2)c2ccccc2n1 | i | -12.2* | i | i | -0.98 | -15.1 | 137.0* | i
COC(=O)CN(c1ccc(F)cc1)S(=O)(=O)c1ccccc1 | i | i | i | i | -3.56 | -5.3 | . | .
O=C(Nc1ccccn1)c1ccccc1 | . | i | . | . | . | . | . | .
CCc1c(C)nc2cc(-c3ccc(OC)c(OC)c3)nn2c1N1CCCC1 | i | -9.63* | i | i | 0.54 | -1.6 | 109.0* | i
COC(=O)c1ccccc1NC(=O)N1CCN(c2ccc(F)cc2)CC1 | i | -10.7* | i | i | -1.23 | -20.2 | 112.0* | i
CC(OC(=O)/C=C/c1ccc2ccccc2n1)C(=O)N(C)c1ccccc1 (stereo unspecified) | . | i | . | . | . | . | . | .
CCOC(=O)N1CCC(n2c(SCC(=O)NCc3ccccc3)nc3ccccc3c2=O)CC1 | i | i | i | i | -1.27 | -14.6 | . | .
COc1ccccc1OCCn1c(C(C)O)nc2ccccc21 (stereo unspecified) | i | i | i | i | 0.01 | -2.1 | . | .
Cc1ccccc1NS(=O)(=O)c1cc(C(=O)NCc2ccncc2)ccc1Cl | i | i | i | i | -0.7 | -8.4 | . | .
CC12CCC(=O)C=C1CCC1C2CCC2(C)C(c3csc(N)n3)CCC12 (stereo unspecified) | . | -14.3* | . | . | . | . | 133.3* | 0.121*
O=C(Nc1ccc(N2CCCC2)cc1)c1cccc(-c2cc3ccccc3oc2=O)c1 | i | -10.3* | i | i | 0.99 | -7.3 | 83.7* | i
Cc1ccc(C2=NOC(C)(c3nnc(Cc4ccccc4)o3)C2)cc1 (stereo unspecified) | i | i | i | i | 2.02 | -1.1 | . | .
COc1ccc(C2c3ccc(O)cc3Oc3ncn(Cc4ccccc4)c(=N)c32)cc1OC (stereo unspecified) | i | -8.9* | i | i | 0.27 | -13.9 | 75.0* | i
C=CCN(C(=O)Nc1ccc(OC)cc1)c1nnc(-c2ccncc2)s1 | i | -9.47* | i | i | -0.1 | -5.5 | 94.3* | i
CN(CC(=O)Nc1cccc(F)c1)C(=O)c1ccccc1OCC(=O)Nc1cccc(C(F)(F)F)c1 | i | i | i | i | -1.27 | -13.2 | . | .
CC(C(=O)Nc1ccc(Br)cc1)N(C)CC(=O)NCc1ccco1 (stereo unspecified) | . | i | . | . | . | . | . | .
CC(C)(C)NS(=O)(=O)c1ccc(NC(=O)CS(=O)(=O)Cc2ccccc2)cc1 | i | i | i | i | 0.97 | -9.2 | . | .
Cc1nn(-c2ccc(C(=O)NCC(c3ccco3)N3CCCC3)cc2)c(C)c1Cl (stereo unspecified) | . | i | . | . | . | . | . | .
CCN(C[C@H]1N[C@@](C)(C(=O)OC)[C@H]2C(=O)N(Cc3ccccc3)C(=O)[C@@H]12)S(=O)(=O)c1ccccc1 | . | i | . | . | . | . | . | .
CC1=CC(C)(C)NC(=S)N1c1ccc(C)c(C)c1 | i | i | i | i | 0.17 | 4.5 | . | .
Cc1nonc1C1CCCN1Cc1cn[nH]c1-c1ccc(-c2ccccc2)cc1 (stereo unspecified) | i | -8.89* | -7.03* | i | 0.59 | -9.6 | 102.3* | i
COc1ccc(CNn2c(-c3cccs3)nc3ccccc3c2=O)cc1OC | i | -9.27* | i | i | 0.61 | -17.3 | 91.3* | i
SMILES | KCNQ1 act | KCNK3 block | KCNK9 inh | KCNQ1 block | Kir21 block | hERG rescue | KCNK3 inh conf | KCNK3 uninduced
CC(C)c1nc(CNC(=O)C2CCC(=O)N(CCc3cccc(F)c3)C2)cs1 (stereo unspecified) | i | -11* | i | i | 0.45 | -4.1 | 77.3* | i
CCN1C(=O)C(CC(=O)Nc2ccc(OC)cc2)N(CCc2ccccc2)C1=S (stereo unspecified) | i | -8.81* | i | i | 0.11 | -21.8 | 113.3* | i
C[C@H](CO)N1C[C@H](C)[C@@H](CN(C)CC2CCCCC2)Oc2c(NC(=O)C3CC3)cccc2C1=O | . | -12.2* | . | . | . | . | 103.7* | i
CCc1ccc(NC(=O)NC2CCCCCCC2)cc1 | i | -9.38* | i | i | -0.14 | -7.3 | 125.0* | 0.125*
COc1ccc(CC(NC(C)=O)C(=O)NC2CCN(S(=O)(=O)c3ccc(NC(C)=O)cc3)CC2)c(OC)c1 (stereo unspecified) | i | i | i | i | -1.08 | -4.7 | . | .
O=C(CCCc1nc2ccccc2s1)NCc1ccccc1 | i | i | i | i | -0.11 | -8.3 | . | .
CCCCN1CN(S(=O)(=O)c2ccc(OC)cc2)c2nc3ccccc3nc21 | i | -8.89* | i | i | 1.2 | -9.0 | 90.3* | i
FC(F)Sc1ccc(NC(=S)NC2CCCC2)cc1 | i | -11.2* | i | i | -1.08 | -5.7 | 113.3* | i
c1ccc(CN2CCC3CC2c2cc(N4CCOCC4)ccc23)cc1 (stereo unspecified) | . | i | . | . | . | . | . | .
Cc1nn(Cc2ccccc2Cl)c(C)c1NC(=O)NC12CC3CC(CC(C3)C1)C2 | i | -8.87* | i | i | 0.68 | -9.0 | 119.0* | 0.144*
CCOc1ccccc1NC(=O)C1CCN(c2nc(-c3ccc(OC)cc3)no2)CC1 | i | i | i | i | 0.72 | -4.5 | . | .
CCOc1cc(NC(=O)C2CC2)c(OCC)cc1NC(=O)c1ccccc1OCC | i | -8.72* | i | i | 1.11 | -16.2 | 102.3* | i
O=C(N/N=C/c1cn(-c2ccccc2)nc1-c1cccnc1)c1ccccc1 | i | -9.51* | i | i | -0.19 | -14.2 | 98.0* | i
O=C(/C=C/c1ccccc1)Nc1cccc(C(=O)N2CCCC2)c1 | . | i | . | . | . | . | . | .
CC(C)N(C(=S)NC1CC2CCC1C2)c1ccccc1 (stereo unspecified) | i | -9.76* | i | i | 0.28 | -16.6 | 118.0* | 0.16*
COc1ccc(NC(=O)c2ccccc2-c2ccccc2C(=O)O)cc1 | i | i | i | i | 0.03 | -2.3 | . | .
